Assays:
Rattus norvegicus [1] = experiment: Antiallergic activity in the rat PCA test following iv administration relative to M&B 22,948, the dose of which was 0.1 mg/kg for 100% inhibition; type: functional
Rattus norvegicus [2] = species on record: Rattus norvegicus; experiment: Biological activity; type: functional
[3] = Association constant at 25 degree C in aqueous media; type: ADME
Method in brief: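 Spectroscopic method in aqueous buffer at 25 °C. Values are thermodynamic pKa's corrected for the ionic strength of the buffer solutions.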

[4] = The function log (MrI) where M, is the molecular weight of the test compound and I is its activity relative to the reference compound 1, expresses the biological activity in molar terms; type: functional
Method in brief: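 Relative activity I from iv rat PCA 100%-inhibition comparison with M&B 22,948, converted to molar terms as log(Mr·I) using the compound's molecular weight.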

Rattus norvegicus [5] = experiment: Inhibitory dose in the rat PCA test following iv administration; type: functional; details: read-out: ID50 (the source's name)
Rattus norvegicus [6] = experiment: Inhibitory dose in the rat PCA test following oral administration; type: functional; details: read-out: ID50 (the source's name)

SMILES	Relative activity (Rattus norvegicus [1])	Log [MrI] (Rattus norvegicus [2])	other results
CC(=O)c1ccc(O)c(C(=O)Nc2nn[nH]n2)c1	0.02	0.694	
CCc1cc(C(=O)Nc2nn[nH]n2)c(O)c(/C(C)=N/OC)c1	3.5	3.025	
CC(=O)c1cc(F)cc(C(=O)Nc2nnn[nH]2)c1O	0.5	2.123	pKa ([3]; aqueous media, read-out: pKa): 4.2; pKa ([3]; buffer): 7.1
CCCc1cc(NC(=O)c2nn[nH]n2)c(O)c(C(C)=O)c1	10	3.461	
Cc1ccc(O)c(C(=O)Nc2nn[nH]n2)c1	0.1	1.34	
CC(=O)c1cc(C#N)cc(NC(=O)c2nn[nH]n2)c1O	10	3.435	
CC(=O)c1cc([N+](=O)[O-])cc(NC(=O)c2nn[nH]n2)c1O	5	3.164	
CN(C)S(=O)(=O)c1ccc(O)c(NC(=O)c2nn[nH]n2)c1	0.25	1.892	
CCCc1cc(C(C)=O)c(O)c(C(=O)Nc2nn[nH]n2)c1	2	2.762	
CC(=O)c1cccc(C(=O)Nc2nn[nH]n2)c1O	1	2.393	
COC(=O)c1cc(C)cc(NC(=O)c2nn[nH]n2)c1O	2		Log MrI [4]: 2.74
C/C(=N\O)c1cc(C)cc(NC(=O)c2nn[nH]n2)c1O	35	3.985	
CC(=O)c1cc(F)cc(NC(=O)c2nnn[nH]2)c1O [EFLUMAST]	20	3.724	ED50 (Rattus norvegicus [5]): 0.004 mg/kg; ED50 (Rattus norvegicus [6]): 0.16 mg/kg
Cc1cc(NC(=O)c2nn[nH]n2)c(O)c(C(=O)N(C)C)c1	1	2.463	
CCC(=O)c1cc(CC)cc(NC(=O)c2nn[nH]n2)c1O	5	3.16	
COc1cc(Br)cc(C(=O)Nc2nn[nH]n2)c1O	0.2	1.798	
CC(=O)Nc1cc(NC(=O)c2nn[nH]n2)c(O)c(C(C)=O)c1	0.5		Log MrI [4]: 2.19
N#Cc1ccc(O)c(C(=O)Nc2nn[nH]n2)c1	0.5	2.061	
CC(=O)c1cc(C)cc(C(=O)Nc2nn[nH]n2)c1O	1	2.417	
CC(=O)c1cc(S(N)(=O)=O)cc(C(=O)Nc2nn[nH]n2)c1O	0.2	1.814	
COc1cc(C)cc(C(=O)Nc2nn[nH]n2)c1O	0.5	2.095	
COc1cc([N+](=O)[O-])cc(C(=O)Nc2nn[nH]n2)c1O	1	2.447	
O=C(Nc1ccccc1O)c1nn[nH]n1	1	2.31	
CC(=O)Nc1cc(C(C)=O)c(O)c(C(=O)Nc2nn[nH]n2)c1	0.2	1.784	
CCc1cc(NC(=O)c2nn[nH]n2)c(O)c(C(C)=O)c1	20	3.74	
O=C(Nc1nn[nH]n1)c1cc(F)ccc1O	0.1	1.348	
CCc1cc(OC)c(O)c(C(=O)Nc2nn[nH]n2)c1	1	2.42	

SMILES	Relative activity (Rattus norvegicus [1])	Log [MrI] (Rattus norvegicus [2])	other results
CC(=O)c1cc(C(C)(C)C)cc(NC(=O)c2nn[nH]n2)c1O	0.5	2.17	
COc1cc(Br)cc(NC(=O)c2nn[nH]n2)c1O	2	2.798	
CC(=O)c1cc(C(C)(C)C)cc(C(=O)Nc2nn[nH]n2)c1O	0.4	2.084	
COc1cc(NC(C)=O)cc(C(=O)Nc2nn[nH]n2)c1O	0.02	0.766	
O=C(Nc1nn[nH]n1)c1cc(O)ccc1O	0.1		Log MrI [4]: 1.34
CC(=O)c1cc([N+](=O)[O-])cc(C(=O)Nc2nn[nH]n2)c1O	1	2.465	
CN(C)S(=O)(=O)c1ccc(O)c(C(=O)Nc2nn[nH]n2)c1	0.05	1.193	
O=C(Nc1nn[nH]n1)c1cc(Br)ccc1O	0.02	0.756	
COc1cccc(C(=O)Nc2nn[nH]n2)c1O	1	2.371	
CCCC(=O)c1cc(C)cc(NC(=O)c2nn[nH]n2)c1O	4	3.063	
Cc1cc(NC(=O)c2nn[nH]n2)c(O)c(C(=O)C(F)(F)F)c1	0.2	1.8	
CC(=O)c1cccc(NC(=O)c2nn[nH]n2)c1O	20	3.694	
Cc1cc(NC(=O)c2nn[nH]n2)c(O)c(-c2nn[nH]n2)c1	1	2.455	
CCC(=O)c1cc(C)cc(C(=O)Nc2nn[nH]n2)c1O	2	2.741	
CC(C)(C)c1ccc(O)c(C(=O)Nc2nn[nH]n2)c1	0.01	0.417	
CSc1ccc(O)c(C(=O)Nc2nn[nH]n2)c1	0.2	1.701	
O=C(Nc1nn[nH]n1)c1cc(C(F)(F)F)ccc1O	0.02	0.737	
CC(=O)c1cc(Cl)cc(NC(=O)c2nn[nH]n2)c1O	7	3.295	
COc1cc(NC(=O)c2nn[nH]n2)c(O)c(C(C)=O)c1	10	3.443	
CCC(=O)c1cc(C#N)cc(NC(=O)c2nn[nH]n2)c1O	5	3.156	
CCc1cc(NC(=O)c2nn[nH]n2)c(O)c(OC)c1	10	3.42	
O=C(Nc1nn[nH]n1)c1ccccc1O	0.1	1.312	
CS(=O)(=O)c1ccc(O)c(C(=O)Nc2nn[nH]n2)c1	0.04	1.053	
O=C(Nc1nn[nH]n1)c1cc([N+](=O)[O-])ccc1O	0.5		Log MrI [4]: 2.1
COc1cc(C#N)cc(C(=O)Nc2nn[nH]n2)c1O	2	2.716	
CC(=O)c1cc(Br)cc(NC(=O)c2nn[nH]n2)c1O	2	2.814	
COc1cc(C(C)(C)C)cc(C(=O)Nc2nn[nH]n2)c1O	0.1	1.464	

SMILES	Relative activity (Rattus norvegicus [1])	Log [MrI] (Rattus norvegicus [2])	other results
Cc1cc(NC(=O)c2nn[nH]n2)c(O)c(C(=O)C(C)C)c1	5	3.16	
CC(=O)c1cc(C)cc(NC(=O)c2nn[nH]n2)c1O	10	3.417	
Cc1cc(NC(=O)c2nn[nH]n2)c(O)c(C(=O)O)c1	0.2		Log MrI [4]: 1.72
COc1cc(C(C)=O)c(O)c(C(=O)Nc2nn[nH]n2)c1	2	2.743	
CO/N=C(\C)c1cc(C)cc(NC(=O)c2nn[nH]n2)c1O	10	3.463	
Cc1cc(NC(=O)c2nn[nH]n2)c(O)c(C(N)=O)c1	5	3.118	
CCc1cc(C(=O)Nc2nn[nH]n2)c(O)c(/C(C)=N/O)c1	10	3.462	
CC(=O)c1cc(CC(C)C)cc(C(=O)Nc2nn[nH]n2)c1O	0.2	1.783	
COc1cc(C)cc(NC(=O)c2nn[nH]n2)c1O	2.5	2.794	
O=C(Nc1nn[nH]n1)c1cc(Cl)ccc1O	0.1	1.38	
Cc1cc(NC(=O)c2nn[nH]n2)c(O)c(C(=O)Cc2ccccc2)c1	0.1	3.528	
CCC(=O)c1cc(CC)cc(C(=O)Nc2nn[nH]n2)c1O	0.75	2.34	
CC(=O)c1cc(Cl)cc(C(=O)Nc2nn[nH]n2)c1O	0.05	1.149	
CCOC(=O)c1cc(C)cc(NC(=O)c2nn[nH]n2)c1O	10		Log MrI [4]: 3.46
O=C(Nc1nn[nH]n1)c1cc(-c2ccccc2)ccc1O	0.01	0.449	
CCc1cc(C(C)=O)c(O)c(C(=O)Nc2nn[nH]n2)c1	1	2.439	
CC(=O)c1cc(NC(=O)c2nn[nH]n2)c(O)c(C(C)=O)c1	0.5	2.16	
COc1ccc(O)c(C(=O)Nc2nn[nH]n2)c1	0.2	1.672	
CC(=O)c1cc(S(C)(=O)=O)cc(NC(=O)c2nn[nH]n2)c1O	2	2.813	
COc1cccc(NC(=O)c2nn[nH]n2)c1O	5	3.07	
CC(=O)c1cc(Br)cc(C(=O)Nc2nn[nH]n2)c1O	0.05	1.212	
CCC(=O)c1cc(C)cc(NC(=O)c2nn[nH]n2)c1O	5	3.139	
COc1cc(OC)c(O)c(C(=O)Nc2nn[nH]n2)c1	0.5	2.122	
Cc1cc(NC(=O)c2nn[nH]n2)c(O)c(C(=O)C2CC2)c1	5	3.157	
CC(=O)Nc1ccc(O)c(C(=O)Nc2nn[nH]n2)c1	0.01	0.418	

Reference: ChEMBL document CHEMBL1123158, “Synthesis and quantitative structure-activity relationships of antiallergic 2-hydroxy-N-1H-tetrazol-5-ylbenzamides and N-(2-hydroxyphenyl)-1H-tetrazole-5-carboxamides” (J Med Chem, 1986)
